Results taken from ChEMBL document CHEMBL2176900, “Design and synthesis of a novel series of bicyclic heterocycles as potent γ-secretase modulators” (J Med Chem, 2012).
The source made the active and inactive calls. The rule behind the calls is not given here.

Columns and labels:
Mus musculus [1] = assay: Antialzheimer activity in CD1 mouse assessed as amyloid beta 42 level in brain at 10 mg/kg, po at 48 hrs by ELISA relative to control; type: functional
Summary of the method: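 Male CD1 mice, fasted overnight, received a single 10 or 30 mg/kg oral dose. Brain was sampled at an added 48 h time point. The DEA-soluble brain fraction was neutralized and Aβ42 was measured by sandwich ELISA with fluorogenic read-out. Values are % versus vehicle.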

Mus musculus [2] = assay: Inhibition of gamma-secretase in CD1 mouse assessed as total amyloid beta level in brain at 30 mg/kg, po at 4 hrs by ELISA relative to control; type: functional; design: scale not given: the % may be the effect or the level left
Summary of the method: (§1)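 Fasted male CD1 SPF mice were dosed orally at 10 or 30 mg/kg in 20% Captisol. Right hemisphere was homogenized in 0.4% DEA/50 mM NaCl and the high-speed supernatant neutralized. Aβtotal ELISA used N-terminal JRF/rAβ/2 capture, biotinylated 4G8 and streptavidin-peroxidase, then a fluorogenic substrate (ex 320/em 420 nm). Standards spanned 10000–0.3 pg/mL. Values are % change vs T = 0 h, n = 4.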

[3] = Drug uptake in CD1 mouse brain at 10 mg/kg, po at 8 hrs by LC-MS/MS analysis; type: ADME, organism-based; design: dose 10 mg/kg, route oral; details: read-out: Drug uptake
Summary of the method: (§2)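 Overnight-fasted male CD1 mice received one oral dose (10 or 30 mg/kg) in 20% Captisol. After sacrifice, the left brain hemisphere was stored at −18 °C. Compound level was quantified by a qualified LC-MS/MS method, alongside EDTA plasma spun at 1900g, 4 °C. n = 4 per time point.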

[4] = Drug metabolism in rat liver microsomes at 1 uM after 15 mins by ion-trap mass spectrophotometry; type: ADME, Microsome; details: read-out: Drug metabolism
[5] = Drug metabolism in human liver microsomes at 1 uM after 15 mins by ion-trap mass spectrophotometry; type: ADME, Microsome; details: read-out: Drug metabolism
Mus musculus [6] = assay: Antialzheimer activity in CD1 mouse assessed as amyloid beta 42 level in brain at 10 mg/kg, po at 24 hrs by ELISA relative to control; type: functional
Summary of the method: (§3)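 Male CD1 SPF mice, fasted overnight, got a single oral dose of 10 or 30 mg/kg. At each time point the right brain hemisphere was homogenized in 0.4% DEA/50 mM NaCl with protease inhibitors and spun at 221300g for 50 min. The supernatant was neutralized with Tris-HCl pH 6.8. Aβ38 or Aβ42 was read by sandwich ELISA with a fluorogenic peroxidase substrate (ex 320/em 420 nm). Results are mean % change versus T = 0 h, n = 4.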

Rattus norvegicus [7] = assay: Antialzheimer activity in Sprague-Dawley rat assessed as amyloid beta 40 level in brain at 10 mg/kg, po at 2 hrs by ELISA relative to control; type: functional
Summary of the method: (§4)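 Male Sprague-Dawley rats (180-220 g), fasted overnight, were given 10 mg/kg by gastric intubation as a 5 mg/mL suspension in 0.5% methocellulose. At 2, 4, 7 and 25 h, 50 μL CSF was taken from the cisterna magna under isoflurane, then brain was collected. Aβ37/38/40/42 were measured by MesoScale Discovery sandwich immunoassays. Results are mean % change versus T = 0 h, n = 5.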

Rattus norvegicus [8] = assay: Antialzheimer activity in Sprague-Dawley rat assessed as amyloid beta 38 level in CSF at 10 mg/kg, po at 25 hrs by ELISA relative to control; type: functional; summary of the method: as §4
Canis familiaris [9] = assay: Antialzheimer activity in beagle dog assessed as amyloid beta 40 level in cerebrospinal fluid at 20 mg/kg, po at 4 hrs by ELISA relative to control
Mus musculus [10] = assay: Antialzheimer activity in CD1 mouse assessed as amyloid beta 38 level in brain at 30 mg/kg, po at 8 hrs by ELISA relative to control; type: functional; summary of the method: as §3
MDR1 = assay: Apparent permeability from apical to basal side of pig LLCPK1 cells expressing MDR1; type: ADME, cell-based, Sus scrofa; details: LLC-PK1
Salmonella typhimurium = assay: Genotoxicity against Salmonella typhimurium by AMES 2 test; type: toxicity, organism-based; details: salmonella enterica subsp. enterica serovar typhimurium
[11] = Inhibition of sodium channel site 2 at 10 uM
Cytochrome P450 3A4 = Cytochrome P450 3A4 (Homo sapiens, UniProt P08684); assay: Inhibition of CYP3A4 in human liver microsomes using testosterone as substrate; type: ADME, Microsome
Sequence of Cytochrome P450 3A4 (P08684 whole entry): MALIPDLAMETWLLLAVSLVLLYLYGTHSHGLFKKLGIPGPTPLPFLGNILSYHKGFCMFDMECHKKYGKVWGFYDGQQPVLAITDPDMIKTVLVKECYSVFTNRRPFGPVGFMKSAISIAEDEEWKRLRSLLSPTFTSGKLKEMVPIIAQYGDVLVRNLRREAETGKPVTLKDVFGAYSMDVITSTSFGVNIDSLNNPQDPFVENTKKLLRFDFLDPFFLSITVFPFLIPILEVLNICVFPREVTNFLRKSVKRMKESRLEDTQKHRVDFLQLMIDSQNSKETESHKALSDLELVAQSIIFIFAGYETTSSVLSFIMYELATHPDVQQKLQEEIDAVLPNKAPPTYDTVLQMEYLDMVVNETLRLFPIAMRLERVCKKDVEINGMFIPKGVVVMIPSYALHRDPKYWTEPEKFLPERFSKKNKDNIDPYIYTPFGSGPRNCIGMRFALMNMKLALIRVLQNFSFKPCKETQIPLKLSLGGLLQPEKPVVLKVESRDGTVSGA

[12] = Drug uptake in CD1 mouse brain at 30 mg/kg, po at 4 hrs by LC-MS/MS analysis; type: ADME, organism-based; design: dose 30 mg/kg, route oral; details: read-out: Drug uptake; summary of the method: as §2
Brain = assay: Drug uptake in CD1 mouse brain at 30 mg/kg, po at 48 hrs by LC-MS/MS analysis; type: ADME, organism-based; design: dose 30 mg/kg, route oral; details: in vivo, BLD = below limit of detection; summary of the method: as §2
[13] = Drug uptake in CD1 mouse brain at 10 mg/kg, po at 4 hrs by LC-MS/MS analysis; type: ADME, organism-based; design: dose 10 mg/kg, route oral; details: read-out: Drug uptake; summary of the method: as §2
Rattus norvegicus [14] = assay: Antialzheimer activity in Sprague-Dawley rat assessed as amyloid beta 38 level in brain at 10 mg/kg, po at 4 hrs by ELISA relative to control; type: functional; summary of the method: as §4
[15] = Fraction unbound in rat plasma; type: ADME, cell-free
Canis familiaris [16] = assay: Antialzheimer activity in beagle dog assessed as amyloid beta 38 level in cerebrospinal fluid at 20 mg/kg, po at 4 hrs by ELISA relative to control
Mus musculus [17] = assay: Antialzheimer activity in CD1 mouse assessed as amyloid beta 38 level in brain at 10 mg/kg, po at 8 hrs by ELISA relative to control; type: functional; summary of the method: as §3
[18] = molecular target: Gamma-secretase (Homo sapiens) (UniProt Q96BI3+Q9NZ42+Q8WW43+P49768+Q92542+P49810); assay: Inhibition of gamma-secretase in human SK-N-BE(2) cells expressing wild type APP 695 assessed as reduction in total amyloid beta level up to 10 uM after overnight incubation by sandwich immunoassay; type: cell-based
Summary of the method: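 SK-N-BE(2) cells with wild-type APP695 were plated at 10⁴ cells/well in supplemented Ultraculture with test compound at several concentrations. They were incubated overnight at 37 °C, 5% CO₂. Supernatant Aβtotal was measured by AlphaLisa sandwich immunoassay (JRF/AβN/25 capture, biotinylated 4G8). Data are % of the maximum Aβtotal seen without compound.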

Mus musculus [19] = assay: Inhibition of gamma-secretase in CD1 mouse assessed as total amyloid beta level in brain at 10 mg/kg, po at 24 hrs by ELISA relative to control; type: functional; design: scale not given: the % may be the effect or the level left; summary of the method: as §1
Liver microsomes = assay: Drug metabolism in human liver microsome assessed as reactive metabolite formation by gultathione-trapping assay; type: ADME
Gamma-secretase = assay: Modulation of gamma-secretase in human SK-N-BE(2) cells expressing wild type APP 695 assessed as reduction in amyloid beta 42 level after overnight incubation by sandwich immunoassay; type: cell-based
Summary of the method: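 SK-N-BE(2) cells carrying wild-type APP695, plated at 10⁴ cells/well in Ultraculture with glutamine, NEAA, penicillin/streptomycin plus test compound at a range of concentrations. Incubated overnight at 37 °C, 5% CO₂. Supernatant Aβ42 measured by AlphaLisa sandwich immunoassay (JRF/cAβ42/26 capture, biotinylated JRF/AβN/25). IC50 derived from % of maximal Aβ42 without compound. Mean of at least three determinations.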

COc1nc(Nc2cccc3c2nc(-c2ccc(F)cc2)n3C)ccc1-n1cnc(C)c1
Activity (Mus musculus [1]): 101%
Activity (Mus musculus [2]): 98%
concentration at 8 h [3]: 1900 nM
metabolised at 0.25 h, 1 µM [4]: 16%
metabolised at 0.25 h, 1 µM [5]: 6%
Activity (Mus musculus [6]): 94%
Activity (Rattus norvegicus [7]): 77%
Activity (Rattus norvegicus [8]): 110%
Activity (Canis familiaris [9]): 89%
Activity (Mus musculus [10]): 156%
Papp A→B (MDR1): 8 ×10⁻⁶ cm/s
Activity (Salmonella typhimurium): Non-toxic
inhibition [11]: 60%
IC50 (Cytochrome P450 3A4): 2900 nM
concentration at 4 h [12]: 21900 nM
Drug uptake (Brain): BLD
concentration at 4 h [13]: 2800 nM
Activity (Rattus norvegicus [14]): 114%
fraction unbound [15]: 0.0004
Activity (Canis familiaris [16]): 134%
Activity (Mus musculus [17]): 124%
inhibition [18]: inactive
Activity (Mus musculus [19]): 94%
Drug metabolism (Liver microsomes): Not Active
IC50 (Gamma-secretase): 16 nM
